Screening results: PubChem BioAssay, Broad Institute
S100A4 MyoIIA – inhibitors of human S100A4 binding to myosin IIA peptide; S100A4/TAMRA-MyoIIA peptide fluorescence polarization; P26447; 360,000 compounds, 0.14% hits; inhibition, % at 10.7 µM; AID 652163;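 active means mean inhibition of at least 70% across replicates, with every replicate also reaching that level; inconclusive means mean inhibition reaches 70% but some replicates fall short; inactive means mean inhibition below 70%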
Target sequence (P26447 whole entry, looked up): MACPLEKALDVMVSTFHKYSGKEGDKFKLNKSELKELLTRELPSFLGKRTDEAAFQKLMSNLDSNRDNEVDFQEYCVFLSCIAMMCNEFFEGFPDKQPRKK
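Material: S100A4 monomer protein | Medium: HEPES pH 7.2 with CaCl2, KCl, NaCl, DTT, Triton | Reagent: Labelled myosin peptide probe, 5 nM | Doses: One dose per compound | Times: 5 min incubation before reading | Benchmarks: Neutral control DMSO, positive control TFP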
PfHsp90 yeast 2 – reduces growth (ATP signal) of yeast expressing P. falciparum Hsp90; inhibition, % at 9.4 µM; 310,000 compounds, 0.32% hits; S. cerevisiae expressing PfHsp90, BacTiter-Glo ATP, 48 h; yeast lacking PDR1 and PDR3 efflux regulators;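 active means every replicate shows inhibition above about 80%, whatever the replicate mean, limit read from the data; inconclusive means mean inhibition reaches the set limit but some replicate falls short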
DENV2 CPE rescue – protects cells from dengue virus 2 cytopathic effect; AID 651640; DENV2-infected cells, cytopathic effect rescue, plate reader; 350,000 compounds, 1.7% hits; CPE inhibition, % at 9.99 µM; in the data active means CPE inhibition above about 20%, passing the limit was not always enough; inconclusive means no clear call, values can overlap the other calls; tested in BHK-21 cells
Cneo AK release – Cryptococcus neoformans lysis via adenylate kinase release | 360,000 compounds, 0.2% hits | AID 651654 | C. neoformans lysis, adenylate kinase release luminescence, 4 h; normalised: neutral wells 0, clomiphene wells 100 | lysis activity, % at 15 µM;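 active means mean lysis activity across replicates of at least 80%, whatever share of replicates individually reach that level; inactive means mean lysis activity below 80%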
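read-out = cell lysis signal | test system = log-phase Cryptococcus neoformans yeast cells | input = cells at 5 × 10^6 per mL | medium = fresh YPD growth medium | signal = luminescent adenylate kinase detection reagent | timing = 4 h at 37 °C static, read 1 h later | dosing = single dose | controls = Clomiphene as positive lysis control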
MLL AF4-AF9 inh – blocks AF4 peptide binding to human AF9. P42568. AlphaScreen, biotin-AF4 peptide binding to FLAG-AF9. 350,000 compounds, 0.47% hits. AID 651704. inhibition, % at 10 µM;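 active means every replicate reaching a set inhibition limit, whatever the replicate mean, cut at about 25% in these data; inconclusive means mean inhibition reaches that limit but some replicates miss it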
Target sequence (P42568 whole entry, looked up): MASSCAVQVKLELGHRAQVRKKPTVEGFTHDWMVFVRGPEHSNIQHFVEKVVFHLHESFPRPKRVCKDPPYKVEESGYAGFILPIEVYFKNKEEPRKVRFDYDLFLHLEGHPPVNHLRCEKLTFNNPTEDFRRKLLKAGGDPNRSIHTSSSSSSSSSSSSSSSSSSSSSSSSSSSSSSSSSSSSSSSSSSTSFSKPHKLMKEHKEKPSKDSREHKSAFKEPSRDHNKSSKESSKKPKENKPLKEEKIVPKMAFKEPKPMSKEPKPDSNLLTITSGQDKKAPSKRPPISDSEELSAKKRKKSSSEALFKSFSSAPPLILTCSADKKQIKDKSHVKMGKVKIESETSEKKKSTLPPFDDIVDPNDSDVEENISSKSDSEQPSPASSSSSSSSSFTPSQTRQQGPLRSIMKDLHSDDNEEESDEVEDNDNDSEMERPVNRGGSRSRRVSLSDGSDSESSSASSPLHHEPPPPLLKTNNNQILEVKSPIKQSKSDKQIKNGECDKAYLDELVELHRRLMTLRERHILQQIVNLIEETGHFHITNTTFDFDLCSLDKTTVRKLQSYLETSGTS
rRNA inh HTS – selective bacterial rRNA inhibition in E. coli. E. coli WT GFP vs humanized-ribosome RFP mutants, fluorescence, 24 h; stronger effect = lower value; DMSO median 0, no signal -100. GFP signal change (wild-type ribosome), % (concentration not given with the values). 350,000 compounds, 1.6% hits;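 active means significant combined selectivity score with lowered wild-type GFP, culture density cut under 30%, mutant RFP and density less affected; inactive means any of these conditions unmet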
Numbers stand for hits; n = inactive; u = inconclusive; x = no result given; ! = a repeat was not active. Compounds with a hit are over-represented: about 3.2% of the library has one in this group of screens.

SMILES | S100A4 MyoIIA | PfHsp90 yeast 2 | DENV2 CPE rescue | Cneo AK release | MLL AF4-AF9 inh | rRNA inh HTS
COc1ccc(CNCCC(c2ccccc2)c2ccc3c(c2)OCO3)cc1 (configuration not stated) | n | n | n | n | 25.1 | n
Cc1ccc(-c2csc(NC(=O)c3cccc(C)c3)c2C(=O)O)cc1 | n | n | n | n | n | -38.4
CCN(CC)C1CC(=O)N(c2ccc(Br)cc2)C1=O (configuration not stated) | n | 112.1 | n | n | n | n
c1ccc(COc2ccc(-c3csnn3)cc2)cc1 | x | n | x | n | x | x
Cc1ccnc(Nc2nc(-c3ccc(O)cc3)cs2)c1 | n | n | n | n | n | n
CCC(CO)Oc1cc(NC(=O)c2ccc(N)cc2)c2ncn(C(C)C)c2c1 (configuration not stated) | n | n | n | n | n | -20
CCOc1ccc(-c2c(=O)n(O)c3ccccc3[n+]2[O-])cc1 | n | n | n | n | n | -20
CS(=O)(=O)N1CC2(C1)[C@H](c1ccccc1)[C@@H](CO)N2Cc1ccccn1 | n | x | n | x | n | n
CCC[C@H]1CC(=O)C=C(c2ccc(OC)cc2)ON1C(=O)OC(C)(C)C | n | n | 57 | n | n | n
C[C@H]1CN([C@@H](C)CO)C(=O)c2cccc(NC(=O)C3CCOCC3)c2O[C@H]1CN(C)CC1CCCCC1 | n | x | 43.6 | n | n | n
CN1CCN(C(=O)[C@H]2[C@H](CO)[C@H]3Cn4c(ccc(-c5cncnc5)c4=O)[C@H]3N2CC2CCCC2)CC1 | n | x | n | n | n | n
O=[N+]([O-])c1ccccc1/C=C/CN1CCN(Cc2ccc3c(c2)OCO3)CC1 | n | n | 47.3 | n | n | n
CC(C)Oc1ccc2ccccc2c1C=O | x | n | x | n | x | x
Cc1ccc(S(=O)(=O)Nc2cccc(C(=O)NCCCn3ccnc3)c2)cc1F | n | n | 54 | x | n | n
C[C@@H]1CN([C@H](C)CO)C(=O)Cc2cc(NC(=O)CCCCCC(=O)Nc3ccccc3N)ccc2O[C@@H]1CN(C)Cc1ccc2c(c1)OCO2 | n | x | n | n | n | n
CCC(=O)N(C)C[C@@H]1Oc2ncc(C#CC(C)C)cc2C(=O)N([C@H](C)CO)C[C@@H]1C | n | x | u | n | n | n
O=C(C[C@H]1CC[C@H](NC(=O)Nc2ccccc2)[C@H](CO)O1)NCc1cccc(F)c1 | n | x | n | n | n | n
CC(C)c1cn(CC[C@@H]2CC[C@@H](NS(=O)(=O)c3ccc(Cl)cc3)[C@H](CO)O2)nn1 | n | x | n | n | n | n
Cc1ccccc1S(=O)(=O)N1CC[C@H]2[C@H](CO)Nc3ccc(-c4ccccc4F)cc3[C@H]21 | n | x | n | n | n | n
CCOC(=O)C1CCCN(C2CC(=O)N(c3ccccc3)C2=O)C1 (configuration not stated) | n | n | n | n | n | n
Cc1cc(S(=O)(=O)Nc2ccc3ccccc3c2)c(C)s1 | n | n | x | n | n | -51
CC(NC(=S)NC1CCC(C(C)(C)C)CC1)c1ccccc1 (configuration not stated) | n | n | 23.1 | n | n | n
CCC(=O)N(C)C[C@H]1Oc2ncc(C#CCc3ccccc3)cc2C(=O)N([C@@H](C)CO)C[C@H]1C | n | x | n | x | n | n
O=C(Nc1ccccc1F)N1CCCCN2[C@H](CO)[C@H](c3ccc(-c4cccnc4)cc3)[C@H]2C1 | n | x | 26.9 | n | n | n
Cn1cc(CC(=O)Nc2ccc(Nc3cccnc3)cc2)c2ccccc21 | n | x | 53.6 | x | x | n
SMILES | S100A4 MyoIIA | PfHsp90 yeast 2 | DENV2 CPE rescue | Cneo AK release | MLL AF4-AF9 inh | rRNA inh HTS
O=C(CCC(=O)Nc1ccc(F)cc1)N/N=C/c1ccccc1O | n | n | n | x | n | n
Cc1ccc(S(=O)(=O)Nc2cccc3c2O[C@H](CN(C)Cc2ccc(C(=O)Nc4ccccc4N)cc2)[C@@H](C)CN([C@@H](C)CO)C3=O)cc1 | n | x | n | x | n | n
COc1cccc(NC(=O)N[C@H]2CC[C@H](CC(=O)NCc3ccccn3)O[C@@H]2CO)c1 | n | x | n | n | n | n
COc1ccccc1NC(=O)N[C@H]1CC[C@@H](CC(=O)N[C@@H](C)c2ccccc2)O[C@@H]1CO | n | x | n | n | n | n
O=C(NCCc1ccc(F)cc1)c1cccc(NC(=O)c2ccccc2)c1 | n | n | n | n | n | -22
Cc1occc1-c1nnc(SCC(=O)Nc2ccccc2-c2ccccc2)n1C | x | n | x | n | x | x
O=C(C[C@H]1C[C@H]2c3cc(NC(=O)Nc4ccccc4)ccc3O[C@H]2[C@@H](CO)O1)NCCN1CCCCC1 | n | x | n | n | n | n
CC(C)N(Cc1ccccc1)C(=O)COC(=O)c1cnc(Cl)c(Cl)c1 | n | n | 67.2 | n | n | n
Oc1cccc2cc(Nc3ccccc3)cnc12 | n | x | x | n | 30 | n
COc1ccc(C2CC(c3ccccc3)=NN2S(=O)(=O)c2ccccc2)c(OC)c1 (configuration not stated) | n | n | 22.2 | x | n | n
Cc1nonc1C(=O)N/N=C/c1ccc(O)cc1O | n | n | n | n | n | -22
COc1ccccc1CN1[C@H](CO)[C@@H]2c3ccccc3N(C(=O)c3cccnc3)C[C@@H]21 | n | x | n | n | n | n
COc1ccc(NC(=O)Nc2ccc3c(c2)CC(=O)N([C@H](C)CO)C[C@@H](C)[C@@H](CN(C)C(=O)NC(C)C)O3)cc1 | n | x | n | n | n | n
O=C(Nc1ccc2c(c1)[C@@H]1C[C@H](CC(=O)N3CCCCC3)O[C@H](CO)[C@@H]1O2)C1CCC1 | n | x | n | n | n | n
O=C(NC1CCCC1)c1nc(-c2c(F)cccc2F)oc1-c1ccccc1 | n | x | 22 | x | x | n
CCCCNC(=O)C[C@@H]1C[C@@]2(C(=O)OC)CCCCC=C2N(CCC2=CCCCC2)C1=O | n | x | 80 | x | n | n
CC(C)NC(=O)N(C)C[C@H]1Oc2ccc(NS(C)(=O)=O)cc2C(=O)N([C@H](C)CO)C[C@@H]1C | n | x | n | n | n | n
C[C@H](NC(=O)C[C@H]1CC[C@@H](NC(=O)C2CCC2)[C@@H](CO)O1)c1ccccc1 | n | x | n | n | n | n
COc1ccc(NC(=O)N(C)C[C@H]2Oc3c(NC(=O)c4cnccn4)cccc3C(=O)N([C@@H](C)CO)C[C@@H]2C)cc1 | n | x | n | n | n | n
Cn1cc(CNCc2cn(C)nc2-c2ccc(C3CCCCC3)cc2)cn1 | n | x | n | x | n | -20
OC[C@H]1[C@@H](c2ccc(-c3ccc(F)cc3)cc2)[C@@H]2CN(Cc3ccccn3)CCCCN12 | n | x | 29.1 | n | n | n
